For data set [1], the target named is T1, Scavenger receptor class B member 1 (Mus musculus, UniProt Q61009).
T1 sequence (Q61009 whole entry): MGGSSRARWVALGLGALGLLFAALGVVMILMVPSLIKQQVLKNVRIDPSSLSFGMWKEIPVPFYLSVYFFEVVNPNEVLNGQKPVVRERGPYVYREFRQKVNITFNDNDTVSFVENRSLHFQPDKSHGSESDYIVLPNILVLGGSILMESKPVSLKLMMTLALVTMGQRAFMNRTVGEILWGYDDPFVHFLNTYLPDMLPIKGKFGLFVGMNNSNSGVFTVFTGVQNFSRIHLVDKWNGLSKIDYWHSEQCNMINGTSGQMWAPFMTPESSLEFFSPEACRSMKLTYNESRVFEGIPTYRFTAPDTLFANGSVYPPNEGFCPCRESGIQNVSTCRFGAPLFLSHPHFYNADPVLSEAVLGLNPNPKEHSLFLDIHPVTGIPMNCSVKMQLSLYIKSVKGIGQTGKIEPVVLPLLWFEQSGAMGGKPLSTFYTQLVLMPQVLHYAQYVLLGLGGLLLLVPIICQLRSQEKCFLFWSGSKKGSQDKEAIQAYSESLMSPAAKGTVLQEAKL
Briefly: Inhibition of mouse SR-BI isoform 1 expressed in CHO cells assessed as reduction in transfer of fluorescent lipid DiI from human HDL particles into cells by fluorescence assay. The class given is cell-based. A digest of the protocol:
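ldlA[mSR-BI] cells (CHO, lacking LDL receptor, overexpressing mouse SR-BI), 10,000 per well, plated overnight in F12K/5% FCS. Medium swapped to Ham's F12/0.5% fatty acid-free BSA/25 mM HEPES pH 7.4 with DiI-HDL at 10 μg protein/ml final. Compound pinned in, 3 h at 37 °C, then two PBS (+Ca/Mg) washes. Bottom-read fluorescence; normalized to DMSO and 1 μM BLT-1.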

The nature of data set [2]: Aqueous solubility in PBS buffer with 1% DMSO at 100 uM incubated for 24 hrs by UPLC-MS method. The class given is physicochemical. A digest of the protocol: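 Duplicate samples at 100 μM in PBS pH 7.4 with 1% DMSO, plus matching samples in 100% DMSO. Shaken 250 rpm for 24 h at room temperature. Quantified by UPLC-MS with SIR detection on a single quadrupole; PBS response fitted to a two-point calibration made from the DMSO samples.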

Data set [3] relates to CHO. Kind of data set: Cytotoxicity against CHO cells after 24 hrs. The class given is cell-based, Cricetulus griseus. The conditions noted are these: chinese hamster.
Data set [4] addresses T1, Scavenger receptor class B member 1. Kind of data set: Inhibition of mouse SR-BI isoform 1 expressed in CHO cells assessed as increase in binding of Alexa-488-labeled HDL particles to cells. It counts as cell-based. Summed up: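 ldlA[mSR-BI] cells (LDL receptor-deficient CHO overexpressing mouse SR-BI), 10,000/well in Ham's F12K/5% FCS, grown overnight. Medium swapped for Ham's F12/0.5% fatty acid-free BSA/25 mM HEPES pH 7.4 containing 10 ug/mL Alexa 488-HDL (dye bound covalently to apolipoprotein). Compounds pinned in, 1 uM BLT-1 as positive control, 3 h at 37°C. Cells washed twice with PBS (+Ca/Mg), bottom-read fluorescence, normalised to DMSO and BLT-1 wells.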

The subject of data set [5] is CHO. Briefly: Inhibition of general receptor-mediated endocytosis in SR-BI isoform 1 expressing CHO cells assessed as effect on endocytosis of Alexa-594-labeled transferrin up to 35 uM. The conditions noted are these: Cricetulus griseus. The class given is functional, cell-based.
The nature of data set [6]: Stability in human plasma assessed as compound remaining at 5 uM after 5 hrs at 37 degC by UPLC-MS method. The class given is ADME, cell-free. The conditions noted are these: read-out: Stability. Summed up:
(§1)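 Plasma (human or mouse) diluted 50/50 with PBS pH 7.4, compound at 5 μM (0.95% acetonitrile, 0.05% DMSO). Run in duplicate, shaken 250 rpm at 37 °C. Sampled at 0 and 5 h; analysed by UPLC-MS with SIR detection.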

Data set [7] in a line: Stability in mouse plasma assessed as compound remaining at 5 uM after 5 hrs at 37 degC by UPLC-MS method. The class given is ADME, cell-free. The conditions noted are these: read-out: Stability. Summed up:
as §1

Data set [8] can be described thus: Stability in human liver microsomes assessed as compound remaining at 1 uM in presence of NADPH at 37 degC after 1 hr by UHPLC-MS method. The class given is ADME. The conditions noted are these: read-out: Stability. Summed up:
(§2)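 Liver microsomes (human or mouse) in PBS pH 7.4, final 1 μM compound, 0.3 mg/mL microsomes, 0.5 mM NADPH, 1% DMSO. Run in duplicate at 37 °C with 250 rpm shaking. Sampled at 0 and 1 h.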

Data set [9] in a line: Stability in mouse liver microsomes assessed as compound remaining at 1 uM in presence of NADPH at 37 degC after 1 hr by UHPLC-MS method. The class given is ADME. The conditions noted are these: read-out: Stability. A digest of the protocol: as §2
On the technique in general: Microsomes from liver hold many membrane-bound enzymes, among them those of drug oxidation.

Converted amounts (≈) assume the structure as drawn. The source made the active and inactive calls. The rule behind the calls is not given here. Where only a bound is given, the exact number is not on record here.

As usually defined, the IC50 is the concentration that inhibits the measured activity by half. The term solubility (kinetic) denotes solubility judged after dilution from a stock solution rather than from solid. For orientation: EC50 means the concentration needed to bring the measured effect to its halfway point.

As for `O=C(CN(C(=O)Cn1nnc(-c2ccc3c(c2)OCO3)n1)C1CCCCC1)NC1CCCC1`, the half-inhibitory concentration (IC50) in data set [1] came out at 26 nM.
Same read-out and setting: the same measure for `COc1ccc(-c2nnn(CC(=O)N(CC3CCCCC3)C(C)C(=O)NC3CCCC3)n2)cc1OC` (stereo not drawn): 1600 nM.
`COCC(=O)N1CCc2cc(-c3csc(NC(=O)c4cc(OC)cc(OC)c4)n3)ccc21` gave a solubility (kinetic) at 24 h, 100 µM in data set [2] of 0.57 µM (≈ 0.259 µg/mL).
For the molecule `COc1ccc(-c2cc(CC(=O)N(C3CCCCC3)C(C)C(=O)NC3CCCC3)no2)cc1OC` (stereo not drawn), the IC50 in data set [1] is 23 nM.
The same measure, in the same setting: the result for `COc1ccc(-c2nnn(CC(=O)N(C3CCCCC3)C(C(=O)NC3CCCC3)C(C)C)n2)cc1OC` (stereo not drawn) reads more than 25000 nM.
On the same count and under the same terms, the same measure for `CC(C(=O)NC1CCCC1)N(C(=O)Cn1nnc(-c2ccc(F)cc2)n1)C1CCCCC1` (stereo not drawn): 130 nM; for `Cc1ccc(-c2nnn(CC(=O)N(C3CCCCC3)C(C)C(=O)NC3CCCC3)n2)cc1` (stereo not drawn): 490 nM.
`COc1ccc(-c2nnn(CC(=O)N(C3CCCCC3)C(C)C(=O)NC3CCCC3)n2)cc1OC` (stereo not drawn): the IC50 in data set [1] stood at 55 nM. In addition, the Activity entry in the data set with CHO [3] is recorded as “Non-toxic”. For the same molecule, the kinetic solubility at 24 h, 100 µM in [2] amounted to 114 µM (≈ 55.2 µg/mL).
Consider `CC(C(=O)NC1CCCC1)N(C(=O)Cn1nnc(-c2ccc(Cl)c(Cl)c2)n1)C1CCCCC1` (stereo not drawn), for which the half-inhibitory concentration (IC50) in [1] stood at 180 nM.
Still for that read-out and setting: the result for `COc1ccc(-c2nnn(CC(=O)N(C3CCCCC3)C(C)C(=O)N(C)C3CCCC3)n2)cc1OC` (stereo not drawn) reads 1600 nM; that for `CC(C(=O)NC1CCCC1)N(C(=O)Cn1nnc(-c2cccc(F)c2)n1)C1CCCCC1` (stereo not drawn), 380 nM.
Same read-out and setting: the same measure for `COc1ccc(-c2nnn(CC(=O)N(C3CCCC3)C(C)C(=O)NC3CCCC3)n2)cc1OC` (stereo not drawn): 110 nM.
As for `C[C@H](C(=O)NC1CCCC1)N(C(=O)Cn1nnc(-c2ccc3c(c2)OCO3)n1)C1CCCCC1`, the concentration for half-maximal inhibition (IC50) in data set [1] is 17 nM. For the same molecule, the kinetic solubility at 24 h, 100 µM in [2] is 28 µM (≈ 13.1 µg/mL). For the same molecule, in data set [4], the 50% effective concentration (EC50) is 270 nM. For the same molecule, the inhibition entry in the data set with CHO [5] was “inactive”. Moreover, the remaining at 5 h, 5 µM in data set [6] and in data set [7] was more than 99% throughout. For the same molecule, the remaining at 1 h, 1 µM in [8] and in data set [9] was less than 1% each time.
Take `COc1cccc(-c2nnn(CC(=O)N(C3CCCCC3)C(C)C(=O)NC3CCCC3)n2)c1` (stereo not drawn): the IC50 in data set [1] was 180 nM.
Still for that read-out and setting: the result for `CC(C(=O)NC1CCCC1)N(C(=O)Cc1ccccc1)C1CCCCC1` (stereo not drawn) reads 37000 nM.
Same read-out and setting: the same measure for `COc1ccc(-c2nnn(CC(=O)N(C3CC3)C(C)C(=O)NC3CCCC3)n2)cc1OC` (stereo not drawn): 7500 nM.
Regarding `CC(C(=O)NC1CCCC1)N(C(=O)Cn1nnc(-c2ccc3c(c2)OC(F)(F)O3)n1)C1CCCCC1` (stereo not drawn), the IC50 in data set [1] worked out at 230 nM.
Same read-out and setting: the same measure for `COc1ccc(-c2nnn(CC(=O)N(C3CCCCC3)C(C)C(=O)NC3CCCCC3)n2)cc1OC` (stereo not drawn): 200 nM.
The same measure, in the same setting: the same measure for `CC(C(=O)NC1CCCC1)N(C(=O)Cn1nnc(-c2ccc(Cl)cc2)n1)C1CCCCC1` (stereo not drawn): 170 nM; for `COc1ccc(-c2nc(CC(=O)N(C3CCCCC3)C(C)C(=O)NC3CCCC3)cs2)cc1OC` (stereo not drawn): 6300 nM; for `CC(C(=O)NC1CCCC1)N(C(=O)Cn1nnc(-c2ccc3c(c2)OCO3)n1)C1CCOCC1` (stereo not drawn): 840 nM.
Same read-out and setting: the result for `COc1ccc(-c2nnn(CC(=O)N(C3CCCCC3)C(C)(C)C(=O)NC3CCCC3)n2)cc1OC` reads 19000 nM.
As for `COc1ccc(-c2nnn(CC(=O)N(C)C(C)C(=O)NC3CCCC3)n2)cc1OC` (stereo not drawn), the IC50 in data set [1] came out at 19000 nM.
Same read-out and setting: the result for `COc1ccc(-c2nnn(CC(=O)N(C3CCCCC3)C(C)C(=O)NC3CC3)n2)cc1OC` (stereo not drawn) reads 420 nM; that for `CC(C(=O)NC1CCCC1)N(C(=O)Cn1nnc(-c2ccccc2)n1)C1CCCCC1` (stereo not drawn), 370 nM.
Same read-out and setting: the result for `COc1ccc(-c2nnn(CC(=O)N(C3CCCCC3)C(C)C(=O)N3CCCCC3)n2)cc1OC` (stereo not drawn) reads 7100 nM.
Same read-out and setting: the result for `COc1ccc(-c2nc(CC(=O)N(C3CCCCC3)C(C)C(=O)NC3CCCC3)co2)cc1OC` (stereo not drawn) reads 130 nM; that for `COc1ccc(-c2nnn(CC(=O)N(C3CCCCC3)C(C)C(=O)NC(C)(C)C)n2)cc1OC` (stereo not drawn), 17000 nM; that for `COc1ccc(-c2nnn(CC(=O)N(C3CCCCC3)C(C)C(=O)NC(C)C)n2)cc1OC` (stereo not drawn), 810 nM.
For the molecule `CC(C(=O)NC1CCCC1)N(C(=O)Cn1nnc(-c2ccc3c(c2)OCO3)n1)C1CCCCC1` (stereo not drawn), the IC50 in data set [1] was 27 nM.
Same read-out and setting: the result for `CC(C(=O)NC1CCCC1)N(C(=O)Cn1nnc(-c2ccccc2Cl)n1)C1CCCCC1` (stereo not drawn) reads 3800 nM; that for `CC(C(=O)NC1CCCC1)N(C(=O)Cn1nnc(-c2ccccc2F)n1)C1CCCCC1` (stereo not drawn), 620 nM.
For the molecule `COc1ccc(-c2nnn(CC(=O)N(C3CCN(C)CC3)C(C)C(=O)NC3CCCC3)n2)cc1OC` (stereo not drawn), the IC50 in data set [1] is more than 25000 nM.
Same read-out and setting: the result for `COc1ccccc1-c1nnn(CC(=O)N(C2CCCCC2)C(C)C(=O)NC2CCCC2)n1` (stereo not drawn) reads more than 25000 nM.

These data come from ChEMBL document CHEMBL3425510, “Discovery of bisamide-heterocycles as inhibitors of scavenger receptor BI (SR-BI)-mediated lipid uptake” (Bioorg Med Chem Lett, 2015).
